OPRM1-OPRD1 inv – mu-delta opioid heterodimer inverse agonism. inhibition, % at 9.3 µM. cell-based MOR-DOR heterodimer luminescence. 0.21% of 340,000 active. P35372+P41143. AID 504357; in the data active = inhibition above about 22%, passing the limit was not always enough
Target sequence (P35372 whole entry, looked up): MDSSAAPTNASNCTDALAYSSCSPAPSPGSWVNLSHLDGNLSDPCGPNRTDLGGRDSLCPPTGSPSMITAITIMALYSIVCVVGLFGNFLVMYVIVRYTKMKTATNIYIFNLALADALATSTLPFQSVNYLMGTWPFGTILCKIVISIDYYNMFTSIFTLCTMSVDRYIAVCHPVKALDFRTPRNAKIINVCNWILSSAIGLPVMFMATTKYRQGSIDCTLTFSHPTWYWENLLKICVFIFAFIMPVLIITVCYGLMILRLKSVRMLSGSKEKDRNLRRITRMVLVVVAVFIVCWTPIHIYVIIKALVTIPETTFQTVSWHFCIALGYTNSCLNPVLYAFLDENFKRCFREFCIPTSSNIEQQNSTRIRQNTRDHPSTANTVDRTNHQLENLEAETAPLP
Target sequence (P41143 whole entry, looked up): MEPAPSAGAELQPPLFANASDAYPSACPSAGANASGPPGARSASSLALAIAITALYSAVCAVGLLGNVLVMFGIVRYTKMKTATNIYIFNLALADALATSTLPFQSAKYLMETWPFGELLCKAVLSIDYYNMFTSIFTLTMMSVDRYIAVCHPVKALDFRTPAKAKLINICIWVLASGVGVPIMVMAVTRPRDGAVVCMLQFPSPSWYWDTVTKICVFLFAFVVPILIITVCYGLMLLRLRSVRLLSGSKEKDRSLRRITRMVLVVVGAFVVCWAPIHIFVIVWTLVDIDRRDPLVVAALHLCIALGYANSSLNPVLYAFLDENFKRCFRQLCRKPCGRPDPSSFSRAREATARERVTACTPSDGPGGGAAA
MC4R antagonist – human MC4R antagonism in cAMP assay; 0.48% of 360,000 active; AID 540295; MC4R-expressing cells, MTII-stimulated cAMP, LANCE TR-FRET; inhibition, % at 6.5 µM;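 active = inhibition above its plate's cutoff, the mean of tested wells on that plate plus 3 SD, cut at about 29% in these data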
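System: U2OS cells stably expressing human melanocortin 4 receptor (MC4R). Reagent: Melanotan II challenge after compound preincubation. Doses: 6.5 µM. Times: 30-min compound, 1-h challenge, 1-h detection, room temperature. Measured by: TR-FRET with Eu-cAMP and labeled anti-cAMP, 671 nm. Replicates: singlicate.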
MOR-DOR ag-1 – OPRM1-OPRD1 heterodimerization agonism; P35372+P41143; cells, luminescence; 0.3% of 340,000 active; AID 504326; activation, % at 9.3 µM
MC4R barr agon – human MC4R agonism via beta-arrestin | U2OS MC4R beta-arrestin complementation, luminescence; percent of melanotan II response, DMSO zero | P32245 | 0.98% of 360,000 active | activation, % at 8.9 µM;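 active = activation above a per-plate cutoff, the mean activation of sample wells on that plate plus 3 SD, cut at about 8% in these data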
HTR5A ag ctr – activates human HTR5A in OPRM1-OPRD1 agonist counter-screen; activation, % at 9.3 µM; 0.61% of 340,000 active; HTR5A agonist assay, luminescence, cell-based; P47898; in the data active = activation mostly above about 9.5%, no sharp cut-off; inactive = mostly below about 7.6%
HTR5A inv ctr – counter-screen for OPRM1-OPRD1 inverse agonists: human HTR5A inverse agonism. 0.083% of 340,000 active. HTR5A cell line, luminescence. P47898. inhibition, % at 9.3 µM; in the data active = inhibition mostly above about 23%, no sharp cut-off; inactive = mostly below about 18%
MOR-DOR ag-2 – counter-screen for HTR5A agonists: OPRM1-OPRD1 heterodimerization agonism; 13% of 800 active; shares compounds with HTR5A ag ctr; AID 504913; U2OS counter-screen cells, complementation luminescence, 3 h; activation, % at 9.3 µM
HTR5A ag confirm – HTR5A (human) agonism, confirmation; AID 504915; 17% of 800 active; shares compounds with HTR5A ag ctr; HTR5A agonist cell assay, luminescence; activation, % at 9.3 µM; in the data active = activation above about 17%
Hits are given with their value. This is a sample that favours compounds with a hit; in the whole collection about 2.4% have one here. Rule as the data show it, unless noted: active = activation above about 18%; inactive = the rest.

Results for Cc1cc(F)ccc1-c1cc(C(=O)NCc2cccc(C(F)(F)F)c2)[nH]n1 ?
MC4R antagonist: inactive; MC4R barr agon: inactive

Results for CN(Cc1ccccc1Cl)C(=O)c1cnccc1C(F)(F)F ?
OPRM1-OPRD1 inv: inactive; MC4R antagonist: inactive; MOR-DOR ag-1: inactive; MC4R barr agon: inactive; HTR5A ag ctr: 15; HTR5A inv ctr: inactive; MOR-DOR ag-2: inactive; HTR5A ag confirm: inactive

Results for CCOC(=O)C(CC(=O)c1ccccc1)CC(=O)c1ccccc1 ?
OPRM1-OPRD1 inv: inactive; MC4R antagonist: inactive; MOR-DOR ag-1: inactive; MC4R barr agon: inactive; HTR5A ag ctr: inactive; HTR5A inv ctr: inactive

How did O=C(Nc1ccc(N2CCN(Cc3ccccc3F)CC2)cc1)c1ccc([N+](=O)[O-])o1 do in these assays?
OPRM1-OPRD1 inv: inactive; MC4R antagonist: inactive; MOR-DOR ag-1: inactive; MC4R barr agon: inactive; HTR5A ag ctr: 25; HTR5A inv ctr: inactive; MOR-DOR ag-2: inactive; HTR5A ag confirm: inactive

How did O=C(CNS(=O)(=O)c1ccccc1)N1CCN(c2ccccc2)CC1 do in these assays?
OPRM1-OPRD1 inv: inactive; MC4R antagonist: inactive; MOR-DOR ag-1: inactive; MC4R barr agon: inactive; HTR5A ag ctr: 16; HTR5A inv ctr: inactive; MOR-DOR ag-2: inactive; HTR5A ag confirm: inactive

What do the screens show for `Cc1nc(SCC(=O)NCCc2ccccc2)n[nH]1`?
OPRM1-OPRD1 inv: inactive; MC4R antagonist: inactive; MOR-DOR ag-1: inactive; MC4R barr agon: inactive; HTR5A ag ctr: inactive; HTR5A inv ctr: inactive

How did CC1CCN(C(=O)c2cc3ccccc3cc2O)CC1 do in these assays?
OPRM1-OPRD1 inv: inactive; MC4R antagonist: inactive; MOR-DOR ag-1: inactive; MC4R barr agon: inactive; HTR5A ag ctr: inactive; HTR5A inv ctr: inactive

Results for Cn1cccc1C(=O)NC(=O)COC(=O)CNS(=O)(=O)c1ccc(Br)cc1 ?
OPRM1-OPRD1 inv: inactive; MC4R antagonist: inactive; MOR-DOR ag-1: inactive; MC4R barr agon: inactive; HTR5A ag ctr: 17; HTR5A inv ctr: inactive; MOR-DOR ag-2: inactive; HTR5A ag confirm: inactive

How did Cc1cc(C(=O)NNC(=O)c2ccc(Cl)cc2)c2ccccc2n1 do in these assays?
OPRM1-OPRD1 inv: inactive; MC4R antagonist: inactive; MOR-DOR ag-1: inactive; MC4R barr agon: inactive; HTR5A ag ctr: inactive; HTR5A inv ctr: inactive

Results for COC(=O)N1CCc2c(sc(NC(=O)C3COc4ccccc4O3)c2C(N)=O)C1 (stereo not drawn) ?
OPRM1-OPRD1 inv: inactive; MC4R antagonist: inactive; MOR-DOR ag-1: inactive; MC4R barr agon: inactive; HTR5A ag ctr: 61; HTR5A inv ctr: inactive; MOR-DOR ag-2: inactive; HTR5A ag confirm: 43

What do the screens show for `CCCCC1(Br)C(=O)N(c2ccccc2)N(c2ccccc2)C1=O`?
OPRM1-OPRD1 inv: inactive; MC4R antagonist: inactive; MOR-DOR ag-1: inactive; MC4R barr agon: inactive; HTR5A ag ctr: 16; HTR5A inv ctr: inactive; MOR-DOR ag-2: inactive; HTR5A ag confirm: inactive

Results for COc1ccc(OC)c(NC(=O)C(CC(=O)O)NCc2ccco2)c1 (stereo not drawn) ?
OPRM1-OPRD1 inv: inactive; MC4R antagonist: inactive; MOR-DOR ag-1: inactive; MC4R barr agon: inactive; HTR5A ag ctr: inactive; HTR5A inv ctr: inactive

Results for O=CNc1cc(-c2ccc(C(=O)NC3CC3)cc2)cn2c(-c3ccccc3)cnc12 ?
MC4R antagonist: inactive; MC4R barr agon: inactive

Results for CCCCn1c(=O)[nH]c(=O)c2c1nc(-c1cc3c(cc1Br)OCO3)n2C ?
OPRM1-OPRD1 inv: inactive; MC4R antagonist: inactive; MOR-DOR ag-1: inactive; MC4R barr agon: inactive; HTR5A ag ctr: inactive; HTR5A inv ctr: inactive

Results for CN1C[C@H](C(=O)NC2(C)OC3(O)[C@@H]4CCCN4C(=O)[C@H](Cc4ccccc4)N3C2=O)CC2c3cccc4[nH]cc(c34)C[C@H]21 (stereo partly drawn) ?
OPRM1-OPRD1 inv: inactive; MC4R antagonist: inactive; MOR-DOR ag-1: inactive; MC4R barr agon: inactive; HTR5A ag ctr: 32; HTR5A inv ctr: inactive; MOR-DOR ag-2: inactive; HTR5A ag confirm: 63

Source: PubChem (The Scripps Research Institute Molecular Screening Center)
